HCT116 PTEN-null = PTEN-deleted cell growth suppression. HCT116 PTEN-null viability, CellTiter-Glo, 60 h; stronger effect = lower value. viability, % at 10 µM. 140,000 compounds, 1.2% hits. AID 827;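 active = viability at or below a set limit, 4 SD under the median of all tested compounds, cut at about 3.7% in these data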;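 note: PTEN knockout HCT116 line with beta catenin targeted HCT116 as companion control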
HUVEC prolif 384 = inhibitors of human endothelial cell proliferation; HUVEC proliferation, CellTiter-Glo luminescence, 72 h; stronger effect = lower value; viability, % at 10 µM (by protocol); 86,000 compounds, 1.1% hits; AID 648;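 active = viability at or below 30%; inactive = viability above 30%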;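 note: 100% = median luminescence of DMSO-only cell control wells on each plate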
Fibroblast inh = blocks proliferation of human lung fibroblasts; 85,000 compounds, 1.1% hits; LL 47 human lung fibroblast viability, ATP luminescence; stronger effect = lower value; viability, % at 10 µM;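 active = viability at or below 50% in the single dose screen; inactive = viability above 50%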;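 note: compound exposure lasted 72 h before the ATP readout; 100% = median luminescence of untreated cell-only wells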
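Material: Human LL 47 lung fibroblast cells | Input: 1,150 cells/well | Buffer or medium: IMEM plus 15% FBS | Compound dosing: 0.1% DMSO in all compound wells | Times: Overnight cell rest, 72 h compound treatment at 37 °C | Signal: CellTiter-Glo luminescence measuring cellular ATP | Measure: % viability versus median cells-only luminescence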
H69AR inhibit = blocks growth of human H69AR lung tumor cells. viability, % at 10 µM. AID 598. 85,000 compounds, 6% hits. H69AR lung tumor viability, ATP luminescence, 72 h; stronger effect = lower value;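 active = viability at or below 40%; inactive = viability above 40%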;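 note: multidrug resistant small cell line overexpressing MRP-1 efflux transporter; 100% = mean luminescence of untreated control wells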
Cav32 inh = human Cav3.2 channel inhibition, primary screen; Cav3.2-expressing cells, Fluo-4 calcium fluorescence FDSS; stronger effect = lower value; B-score at 10 µM; 100,000 compounds, 4% hits;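 active = single-dose well whose peak fluorescence ratio is a statistical outlier from its plate by either plate-standardised score or position-corrected B-score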
bCat KO growth = beta-catenin-lacking colon tumor cell growth suppression; viability, % at 10 µM; AID 818; 140,000 compounds, 1.5% hits; HCT116 beta-catenin knockout viability, CellTiter-Glo, 60 h; stronger effect = lower value;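 active = viability at or under a set limit, the compound median less 4 SD, cut at about 6% in these data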;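 note: 0% = Hyamine 1622 control at 20 µM and 100% = untreated cell control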
* hit, by the source's call; . = no result given. Sampled rows, rich in hits. Any-hit rate of the full collection: about 7.1%.

SMILES	HCT116 PTEN-null	HUVEC prolif 384	Fibroblast inh	H69AR inhibit	Cav32 inh	bCat KO growth
COc1ccc(-c2cn3cccnc3n2)cc1F	97	.	.	.	.	99
CN(CC(=O)Nc1ccc(C#N)cc1)Cc1ccc(Cl)cc1Cl	55	.	.	.	-4.2*	57
OC1CN=C2CCCc3c2n(c2ccc(Cl)cc32)C1 (stereo not drawn)	71	106	100	84	0.88	71
CC(Sc1nnc(-c2ccc(Cl)cc2Cl)n1Cc1ccccc1)C(=O)Nc1nccs1 (stereo not drawn)	32	74	92	55	-8.2*	39
CCOC(=O)c1cnc(-n2nc(C)cc2C)nc1Nc1cccc(C(=O)O)c1	115	91	91	102	1.6	108
Cc1oc(-c2ccccc2Cl)nc1Cn1cccc1C1=NC(c2ccccc2)CO1 (stereo not drawn)	61	87	93	97	-6.7*	59
Cc1ccc(-c2csc(N(CC3CCCO3)C(=O)c3ccco3)n2)cc1 (stereo not drawn)	44	105	93	53	.	47
CN(C)/C=c1\sc2c(C#N)cc(C(=O)c3ccc(Br)cc3)n2c1=O	87	72	90	88	-6.9*	98
Cc1cc(NC(=O)CSc2nc3ccccc3c(=O)n2Cc2ccc(F)cc2)no1	99	72	74	40*	.	102
CCOc1cccc(CNCCO)c1OCc1ccc(Cl)cc1Cl	56	.	.	.	.	64
O=c1cc(CN2CCN(c3ccccc3)CC2)c2cc(O)c(-c3ccccc3)cc2o1	84	35	48*	5.0*	0.57	87
NNc1nc2c(Cl)ccc(Cl)c2s1	94	.	.	.	.	83
CCN1CC(c2ccccc2)C(c2ccc(Cl)cc2)=N1 (stereo not drawn)	81	.	.	.	.	72
CN1CCN(c2nc(NCCOC34CC5CC(CC(C5)C3)C4)nc(OCC(F)(F)F)n2)CC1	26	9.5*	56	1.9*	-0.27	30
CCOC(=O)c1c(C)[nH]c(C2=NNC(=Nc3cccc(Cl)c3)SC2)c1C	2.1*	.	.	.	.	2.8*
CCOc1ccc(C2C=C(c3ccc(C)cc3)Nc3nnnn32)cc1 (stereo not drawn)	82	22*	51	2.2*	-0.11	71
COc1ccc2cc(CN(CCc3ccccc3)Cc3nnnn3CC3CCCO3)c(=O)[nH]c2c1 (stereo not drawn)	78	96	97	61	-1.6	80
CCOc1ccccc1NC(=O)CSc1nnc(-c2ccco2)n1Cc1ccco1	97	112	89	87	-0.61	96
Cc1cc(C)c(C)c(S(=O)(=O)N2CCN(Cc3nc4ccccc4[nH]3)CC2)c1C	74	88	98	42	0.87	68
CCCN(CCC)S(=O)(=O)c1ccc(C(=O)N2CCCc3ccccc32)cc1	82	106	93	77	0.25	77
CNC(=O)N(C1=NCC(C)(C)S1)c1ccc(F)c(Cl)c1	36	52	81	15*	-1.7	40
Cc1ccc(-c2[nH]ncc2/C=N/n2c(COc3ccccc3)nc3ccccc3c2=O)cc1	1.9*	.	.	.	.	1.6*
CC(C)(C)n1nnnc1C(c1ccc(F)cc1)N(Cc1ccc(F)cc1)Cc1ccco1 (stereo not drawn)	16	111	91	80	-6.3*	9
CCN1CCN(CC(=O)Nc2sc3c(c2C#N)CCC(C)C3)CC1 (stereo not drawn)	1.5*	79	92	32*	0.057	1.4*
Clc1nc(NCc2cccnc2)nc(N2CCOCC2)n1	96	102	101	84	0.41	90
SMILES	HCT116 PTEN-null	HUVEC prolif 384	Fibroblast inh	H69AR inhibit	Cav32 inh	bCat KO growth
CN(C)S(=O)(=O)c1ccc(C(=O)Nc2nnc(SCc3cccc(F)c3)s2)cc1	102	.	.	.	.	97
C=CCNc1nc2c(c(=O)n(C)c(=O)n2C)n1CC(=C)C	.	.	.	.	0.058	.
CCCOn1c(OCC(C)C)nc2ccccc2c1=O	93	92	95	77	-5*	85
COc1ccc(NC(=O)N2CCCC(c3nc(-c4ccc(C(C)C)cc4)no3)C2)cc1 (stereo not drawn)	72	73	88	86	-1.3	77
N#Cc1c(NC(=O)CSC2=NCCS2)sc2c1CCCC2	72	90	98	71	-0.041	74
COc1ccc(Cl)cc1C(=O)NNC(=S)NC(=O)c1cc(-c2ccc(Cl)cc2)nc2ccccc12	21	.	.	.	-6.6*	24
CC(NC(=O)CCSc1nc(-c2ccc3c(c2)OCO3)cc(C(F)(F)F)n1)c1ccccc1 (stereo not drawn)	62	72	107	42	-5.2*	68
Cc1onc(-c2c(F)cccc2Cl)c1C(=O)N1CCc2ccccc21	63	103	109	30*	-0.99	70
CCS(=O)(=O)c1ccc2oc(SCC(=O)NC34CC5CC(CC(C5)C3)C4)nc2c1	68	121	98	54	-7.2*	73
COc1ccc(NC(=O)Cc2c(C)n(C(=O)c3ccc(Cl)cc3)c3ccc(OC)cc23)cc1	69	.	.	.	.	66
COc1cc(Cn2c(-c3nonc3N)nc3ccccc32)ccc1C	97	40	48*	18*	-0.56	96
Cc1ccc2cccc(N=Cc3c(C)[nH]n(-c4ccccc4)c3=O)c2n1	2.5*	.	.	.	.	2.8*
COCCCNC(=O)c1c(N)n(-c2ccc3c(c2)OCO3)c2nc3ccccc3nc12	37	70	75	28*	-0.52	72
COc1ccccc1NC(=O)CSc1nnnn1Cc1ccccc1	112	90	97	83	-0.48	97
Cc1ccc(S(=O)(=O)c2cc3c(=O)n4ccccc4nc3n(Cc3ccco3)c2=N)cc1C	62	87	73	7.8*	-1.1	70
CCSCCc1nnc(NC(=O)Nc2cccc(C(F)(F)F)c2)s1	3.7*	.	.	.	.	4.5*
O=C(CCSc1ccccc1)NC(=O)COC(=O)c1ccc(OC(F)F)cc1	110	.	.	.	.	97
O=C(CO/N=C/c1ccccc1O)N1CCc2ccccc21	93	.	.	.	.	98
Cc1ccc(SCCNS(=O)(=O)c2ccc(F)cc2)cc1	58	100	101	107	-8.7*	61
Cc1cc(C(=O)COC(=O)Cn2cnc3c2c(=O)n(C)c(=O)n3C)c(C)n1C	97	88	96	94	-0.04	92
Cc1ccc2nc(/C(C#N)=C\c3ccc(N4CCOCC4)o3)[nH]c2c1	62	76	84	5.5*	-5*	76
COCc1cc(C)nc(OCC(=O)N/N=C/c2ccc(O)cc2)c1C#N	85	.	.	.	.	99
CCCCc1nc2ccccc2c(=O)n1NC(=O)c1c(O)c2cccc3c2n(c1=O)CCC3	.	94	93	109	.	.
O=C(O)c1cccc(N2C(=O)c3cccc(Oc4ccc(Cl)cc4)c3C2=O)c1	96	.	.	.	.	90
Cc1cc(C)cc(NC(=O)CSc2nnc(-c3ccccc3Br)o2)c1	68	54	90	93	-1.1	67
Cc1cccnc1NCc1ccc(O)c2ncccc12	2.5*	68	83	13*	0.83	3.9*
COc1ccc(OC)c(NC(=O)CSc2nnc(Cc3cccn3C)n2-c2ccc(F)cc2)c1	95	96	96	59	-2.5	80
CCCc1ccc(C(=O)NNC(=O)c2ccc(Br)cc2)cc1	99	.	.	.	.	83
Cc1cc(C)c(S(=O)(=O)N2CCCCC2)c(C)c1N(C)S(=O)(=O)c1ccc(Cl)cc1	78	.	.	.	.	65
